In the M2OR odorant receptor database:

Target: T1, UniProt Q8VGD7
T1 sequence (whole entry): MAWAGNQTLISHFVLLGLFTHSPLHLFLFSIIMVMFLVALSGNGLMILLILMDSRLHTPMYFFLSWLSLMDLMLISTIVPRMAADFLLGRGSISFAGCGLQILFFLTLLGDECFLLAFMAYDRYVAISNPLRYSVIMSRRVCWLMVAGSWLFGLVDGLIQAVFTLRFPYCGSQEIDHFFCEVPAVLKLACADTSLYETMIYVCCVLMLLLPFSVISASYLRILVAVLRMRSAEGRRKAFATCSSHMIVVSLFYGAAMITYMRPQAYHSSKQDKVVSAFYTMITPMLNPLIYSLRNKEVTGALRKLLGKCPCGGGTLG
Conditions: stereoisomer not certain
In short: (§1)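 Whether a receptor–molecule pair is responsive (active) rests on the original authors' judgment that its measured signal was statistically different from baseline. Pairs without that judgment are non-responsive (inactive). Sources used varied assay methods, commonly transient luciferase assays in mammalian cell lines.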
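Note: active if original authors judged signal statistically different from baseline.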

Row | SMILES | odorant receptor agonist call
1 | O=c1ccc2ccccc2o1 | inactive
2 | CCCCCC=O | inactive
3 | CCCCCCCO | inactive
4 | O=C1CCOc2ccccc21 | active
5 | CCCCCCOC(C)=O | inactive
6 | O=C(c1ccccc1)c1ccccc1 | inactive
7 | CCCCCCCCC(=O)O | inactive
8 | CC12CCC(CC1=O)C2(C)C (stereo not given) | active
9 | CCCCCCCCO | inactive
10 | CCCCC(C)=O | inactive
11 | CCCCCCCCCS | inactive
12 | CCCCCCCCCC(=O)[O-].[H+] | inactive
13 | CCCCCCO | inactive
14 | CC(=O)OCc1ccccc1 | inactive
15 | CCCCCCCCCO | inactive
16 | CCCCCCC(C)=O | inactive
17 | CCCCOC=O | inactive
18 | CCCCCOC(=O)CCCCC | inactive

Target: T2, UniProt Q8VGH1
T2 sequence (whole entry): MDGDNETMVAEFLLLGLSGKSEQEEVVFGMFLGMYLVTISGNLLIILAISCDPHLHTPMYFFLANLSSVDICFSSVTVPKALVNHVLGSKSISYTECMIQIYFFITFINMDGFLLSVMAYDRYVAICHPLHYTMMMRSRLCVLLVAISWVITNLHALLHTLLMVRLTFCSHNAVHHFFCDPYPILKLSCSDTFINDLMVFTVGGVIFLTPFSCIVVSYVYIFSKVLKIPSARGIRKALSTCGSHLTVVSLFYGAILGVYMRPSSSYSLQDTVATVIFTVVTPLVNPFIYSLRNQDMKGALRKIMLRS
Conditions: stereoisomer not certain
In short: as §1

Row | SMILES | odorant receptor agonist call
19 | O=c1ccc2ccccc2o1 | active
20 | CCCCCC=O | inactive
21 | CCCCCCCO | inactive
22 | O=C1CCOc2ccccc21 | active
23 | CCCCCCOC(C)=O | inactive
24 | O=C(c1ccccc1)c1ccccc1 | inactive
25 | CCCCCCCCC(=O)O | inactive
26 | CC12CCC(CC1=O)C2(C)C (stereo not given) | inactive
27 | CCCCCCCCO | inactive
28 | CCCCC(C)=O | inactive
29 | CCCCCCCCCS | inactive
30 | CCCCCCCCCC(=O)[O-].[H+] | inactive
31 | CCCCCCO | inactive
32 | CC(=O)OCc1ccccc1 | inactive
33 | CCCCCCCCCO | inactive
34 | CCCCCCC(C)=O | inactive
35 | CCCCOC=O | inactive
36 | CCCCCOC(=O)CCCCC | inactive

Target: T3, UniProt Q8VGJ1
T3 sequence (whole entry): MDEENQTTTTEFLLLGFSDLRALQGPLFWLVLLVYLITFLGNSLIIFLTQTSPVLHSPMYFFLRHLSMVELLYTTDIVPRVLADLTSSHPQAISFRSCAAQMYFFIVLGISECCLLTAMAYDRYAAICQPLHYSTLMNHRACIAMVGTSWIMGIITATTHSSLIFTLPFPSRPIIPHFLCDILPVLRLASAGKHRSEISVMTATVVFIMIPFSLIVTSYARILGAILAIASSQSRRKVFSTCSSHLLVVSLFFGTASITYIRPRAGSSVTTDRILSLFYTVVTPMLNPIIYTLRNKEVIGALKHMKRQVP
Conditions: stereoisomer not certain
In short: as §1

Row | SMILES | odorant receptor agonist call
37 | O=c1ccc2ccccc2o1 | inactive
38 | CCCCCC=O | inactive
39 | CCCCCCCO | inactive
40 | O=C1CCOc2ccccc21 | inactive
41 | CCCCCCOC(C)=O | inactive
42 | O=C(c1ccccc1)c1ccccc1 | active
43 | CCCCCCCCC(=O)O | inactive
44 | CC12CCC(CC1=O)C2(C)C (stereo not given) | inactive
45 | CCCCCCCCO | inactive
46 | CCCCC(C)=O | inactive
47 | CCCCCCCCCS | inactive
48 | CCCCCCCCCC(=O)[O-].[H+] | inactive
49 | CCCCCCO | inactive
50 | CC(=O)OCc1ccccc1 | inactive
51 | CCCCCCCCCO | inactive
52 | CCCCCCC(C)=O | inactive
53 | CCCCOC=O | inactive
54 | CCCCCOC(=O)CCCCC | inactive

Target: T4, UniProt Q8VGJ3
T4 sequence (whole entry): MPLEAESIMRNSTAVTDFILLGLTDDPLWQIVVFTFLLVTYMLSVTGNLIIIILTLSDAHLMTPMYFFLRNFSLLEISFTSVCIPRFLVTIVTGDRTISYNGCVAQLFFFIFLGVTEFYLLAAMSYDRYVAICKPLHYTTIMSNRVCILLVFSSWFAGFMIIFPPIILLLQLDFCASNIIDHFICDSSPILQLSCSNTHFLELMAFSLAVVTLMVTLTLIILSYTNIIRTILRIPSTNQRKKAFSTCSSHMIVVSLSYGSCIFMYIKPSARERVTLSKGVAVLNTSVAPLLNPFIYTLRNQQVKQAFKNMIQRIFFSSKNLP
Conditions: stereoisomer not certain
In short: as §1

Row | SMILES | odorant receptor agonist call
55 | CCCCCC=O | inactive
56 | CCCCCCCO | inactive
57 | O=C1CCOc2ccccc21 | inactive
58 | CCCCCCOC(C)=O | inactive
59 | O=C(c1ccccc1)c1ccccc1 | inactive
60 | CCCCCCCCC(=O)O | inactive
61 | CC12CCC(CC1=O)C2(C)C (stereo not given) | inactive
62 | CCCCCCCCO | inactive
63 | CCCCC(C)=O | inactive
64 | CCCCCCCCCS | inactive
65 | CCCCCCCCCC(=O)[O-].[H+] | inactive
66 | CCCCCCO | inactive
67 | CC(=O)OCc1ccccc1 | inactive
68 | CCCCCCCCCO | inactive
69 | CCCCCCC(C)=O | inactive
70 | CCCCOC=O | inactive
71 | CCCCCOC(=O)CCCCC | inactive

Target: T5, UniProt Q8VGJ5
T5 sequence (whole entry): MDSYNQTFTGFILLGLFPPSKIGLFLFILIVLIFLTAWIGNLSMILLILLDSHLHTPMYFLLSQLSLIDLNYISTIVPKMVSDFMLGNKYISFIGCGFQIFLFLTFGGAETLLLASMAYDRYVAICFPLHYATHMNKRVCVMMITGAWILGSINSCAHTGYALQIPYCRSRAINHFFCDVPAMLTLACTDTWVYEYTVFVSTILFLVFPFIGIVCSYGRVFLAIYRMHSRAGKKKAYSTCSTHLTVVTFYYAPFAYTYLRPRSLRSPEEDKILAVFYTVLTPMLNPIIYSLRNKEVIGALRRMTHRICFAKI
Conditions: stereoisomer not certain
In short: as §1

Row | SMILES | odorant receptor agonist call
72 | O=c1ccc2ccccc2o1 | inactive
73 | CCCCCC=O | inactive
74 | CCCCCCCO | active
75 | O=C1CCOc2ccccc21 | active
76 | CCCCCCOC(C)=O | inactive
77 | O=C(c1ccccc1)c1ccccc1 | inactive
78 | CCCCCCCCC(=O)O | inactive
79 | CC12CCC(CC1=O)C2(C)C (stereo not given) | inactive
80 | CCCCCCCCO | inactive
81 | CCCCC(C)=O | active
82 | CCCCCCCCCS | inactive
83 | CCCCCCCCCC(=O)[O-].[H+] | inactive
84 | CCCCCCO | inactive
85 | CC(=O)OCc1ccccc1 | active
86 | CCCCCCCCCO | inactive
87 | CCCCCCC(C)=O | active
88 | CCCCOC=O | inactive
89 | CCCCCOC(=O)CCCCC | inactive

Target: T6, UniProt Q8VGL0
T6 sequence (whole entry): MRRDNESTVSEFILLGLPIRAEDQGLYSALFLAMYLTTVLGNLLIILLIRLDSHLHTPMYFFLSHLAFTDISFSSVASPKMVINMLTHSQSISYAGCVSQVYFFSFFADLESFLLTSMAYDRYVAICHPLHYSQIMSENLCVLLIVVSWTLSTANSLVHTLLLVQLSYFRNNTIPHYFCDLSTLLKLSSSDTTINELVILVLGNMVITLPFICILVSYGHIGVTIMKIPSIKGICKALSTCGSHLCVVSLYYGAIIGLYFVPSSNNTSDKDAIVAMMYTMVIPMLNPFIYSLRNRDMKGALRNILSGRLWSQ
Conditions: stereoisomer not certain
In short: as §1

Row | SMILES | odorant receptor agonist call
90 | O=c1ccc2ccccc2o1 | inactive
91 | CCCCCC=O | inactive
92 | CCCCCCCO | inactive
93 | O=C1CCOc2ccccc21 | inactive
94 | CCCCCCOC(C)=O | inactive
95 | O=C(c1ccccc1)c1ccccc1 | inactive
96 | CCCCCCCCC(=O)O | inactive
97 | CC12CCC(CC1=O)C2(C)C (stereo not given) | active
98 | CCCCCCCCO | inactive
99 | CCCCC(C)=O | inactive
100 | CCCCCCCCCS | inactive
101 | CCCCCCCCCC(=O)[O-].[H+] | inactive
102 | CCCCCCO | inactive
103 | CC(=O)OCc1ccccc1 | inactive
104 | CCCCCCCCCO | inactive
105 | CCCCCCC(C)=O | inactive
106 | CCCCOC=O | inactive
107 | CCCCCOC(=O)CCCCC | inactive

Target: T7, UniProt Q8VGL7
T7 sequence (whole entry): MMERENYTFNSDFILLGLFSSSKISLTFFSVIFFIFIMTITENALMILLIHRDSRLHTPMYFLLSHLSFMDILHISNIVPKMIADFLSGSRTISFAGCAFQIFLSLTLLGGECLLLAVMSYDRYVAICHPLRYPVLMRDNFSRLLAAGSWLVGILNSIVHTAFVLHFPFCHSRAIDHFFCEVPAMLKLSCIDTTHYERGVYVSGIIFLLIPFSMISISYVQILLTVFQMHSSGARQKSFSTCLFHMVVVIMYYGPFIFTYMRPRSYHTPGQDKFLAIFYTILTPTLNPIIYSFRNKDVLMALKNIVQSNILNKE
Conditions: stereoisomer not certain
In short: as §1

Row | SMILES | odorant receptor agonist call
108 | O=c1ccc2ccccc2o1 | inactive
109 | CCCCCC=O | inactive
110 | CCCCCCCO | inactive
111 | O=C1CCOc2ccccc21 | active
112 | CCCCCCOC(C)=O | inactive
113 | O=C(c1ccccc1)c1ccccc1 | inactive
114 | CCCCCCCCC(=O)O | inactive
115 | CC12CCC(CC1=O)C2(C)C (stereo not given) | inactive
116 | CCCCCCCCO | inactive
117 | CCCCC(C)=O | inactive
118 | CCCCCCCCCS | inactive
119 | CCCCCCCCCC(=O)[O-].[H+] | inactive
120 | CCCCCCO | inactive
121 | CC(=O)OCc1ccccc1 | inactive
122 | CCCCCCCCCO | inactive
123 | CCCCCCC(C)=O | inactive
124 | CCCCOC=O | inactive
125 | CCCCCOC(=O)CCCCC | inactive
